Laboratory results: paper PMC4909612 (EBioMedicine, 2016)
Values joined by “and” are separate entries in the source; they are usually repeats but may differ in a detail not shown here. Equal values may be shown once.

Experiments:
[1] = test system: intracellular tyrosine kinase domain of human PDGFR-β; assay: PDGFR-β activity assay kit; type: biochemical; conditions: n = 6 each group
Procedure, shortened: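 Human PDGFR-β kinase activity was measured with a commercial PDGFR-β activity assay kit, n = 6 per group. Values are means ± SEM from three independent experiments, compared with the control group.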

[2] = biological target: human PDGFR-β (Met 1-Lys 531) protein (human) (UniProt P09619); assay: MST
[3] = biological target: human PDGFR-β (Met 1-Lys 531) protein (human) (UniProt P09619); assay: SPR
[4] = biological target: human PDGFR-β (Met 1-Lys 531) protein with the Phe136/Ala136 and Phe138/Ala138 mutations (human) (UniProt P09619); assay: SPR

| Compound | effect on the activated intracellular tyrosine kinase domain / kinase activity of human PDGFR-β [1] | Kd [2] [µM] | Kd [3] | dH [3] | Kd [4] [µM] |
| --- | --- | --- | --- | --- | --- |
| CCN(CC)CCNC(=O)c1c(C)[nH]c(/C=C2\C(=O)Nc3ccc(F)cc32)c1C [sunitinib] | very obvious inhibitory effect |  |  |  |  |
| destruxin A5 (peptide) |  | 5.43 | 4.92 µM and 8.02 µM | -2.28 kcal·M^(− 1) | 99.5 |
